Compound activity (PubChem BioAssay)
TRPC4 block – blocks the mouse TRPC4 cation channel; Q9QUQ5; HEK293 TRPC4beta/mu-opioid, DAMGO-evoked Fluo4 calcium flux; stronger effect = lower value; B-score at 10 µM; actives 0.39% (n = 300,000); AID 2247;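 active = B-score over 3 SD under the library average, no early fluorescence shift, positive overall ratio signal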
Target sequence (Q9QUQ5 whole entry, looked up): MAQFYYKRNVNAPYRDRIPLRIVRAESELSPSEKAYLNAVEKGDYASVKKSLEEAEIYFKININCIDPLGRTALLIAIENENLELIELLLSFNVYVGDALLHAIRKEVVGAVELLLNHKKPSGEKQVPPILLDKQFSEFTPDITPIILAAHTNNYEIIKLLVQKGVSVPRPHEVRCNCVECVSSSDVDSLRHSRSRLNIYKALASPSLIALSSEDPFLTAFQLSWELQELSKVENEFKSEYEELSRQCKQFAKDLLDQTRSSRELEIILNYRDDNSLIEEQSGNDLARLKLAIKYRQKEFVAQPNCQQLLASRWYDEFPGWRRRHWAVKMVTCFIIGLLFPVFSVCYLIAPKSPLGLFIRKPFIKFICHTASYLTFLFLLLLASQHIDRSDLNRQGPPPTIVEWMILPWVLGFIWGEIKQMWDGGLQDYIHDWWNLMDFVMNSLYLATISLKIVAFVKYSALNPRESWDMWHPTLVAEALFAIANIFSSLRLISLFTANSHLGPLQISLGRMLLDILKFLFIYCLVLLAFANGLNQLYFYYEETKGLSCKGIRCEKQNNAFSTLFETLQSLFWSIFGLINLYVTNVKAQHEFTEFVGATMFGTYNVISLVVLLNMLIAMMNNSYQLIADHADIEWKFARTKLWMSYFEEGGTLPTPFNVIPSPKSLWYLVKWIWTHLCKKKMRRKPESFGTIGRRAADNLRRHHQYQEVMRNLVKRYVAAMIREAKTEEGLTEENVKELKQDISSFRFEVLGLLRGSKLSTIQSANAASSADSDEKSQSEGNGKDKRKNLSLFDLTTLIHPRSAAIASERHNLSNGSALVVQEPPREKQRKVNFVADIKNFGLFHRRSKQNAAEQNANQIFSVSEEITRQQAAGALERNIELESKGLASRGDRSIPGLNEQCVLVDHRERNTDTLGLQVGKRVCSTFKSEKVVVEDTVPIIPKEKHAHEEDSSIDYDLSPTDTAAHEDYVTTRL
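Assay system: Stable TRPC4beta/mu-opioid receptor HEK293 cells | Reagent: DAMGO in two steps, submaximal then maximal | Compound dosing: Single concentration per test compound | Signal: Fluo4 Ca2+ flux fluorescence | Evaluation: Per-well B score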
TRPC4 potent – allosteric potentiators of mouse TRPC4 channel | HEK293 TRPC4beta/mu-opioid, DAMGO EC20, Fluo-4 Ca2+ flux; stronger effect = higher value | B-score at 10 µM | actives 0.42% (n = 310,000);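 active = B-score of calcium response area above 5 SD of library B-scores, with initial fluorescence ratio within 5 SD of library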
TRPC4 agonist – opens the mouse TRPC4 cation channel; HEK293 TRPC4beta/mu-opioid, Fluo4 calcium fluorescence; stronger effect = higher value; B-score at 10 µM; actives 0.49% (n = 310,000); AID 2237;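 active = B-score above 5 SD of library B-scores, and initial fluorescence ratio not above library mean plus 5 SD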;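 note: positive B-score marks a calcium rise read as TRPC4 activation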
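System: HEK293 cells stably co-expressing mouse TRPC4beta and mu-opioid receptor; Schedule: Fluo4 dye loading 45 min at room temperature, 110 s recording; Detection: Fluo4 fluorescence, kinetic; Evaluation: B-scored integrated calcium fluorescence ratio; Controls: buffer (low) and maximal DAMGO (high).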
TRPC6 activator – activates the mouse TRPC6 cation channel. AID 2550. B-score at 10 µM. HEK293-TRPC6 membrane potential dye fluorescence; stronger effect = higher value. actives 0.13% (n = 310,000);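 active = B-score of the integrated fluorescence ratio above library mean plus 3 SD, and starting fluorescence ratio within library mean plus 5 SD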;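 note: higher score means more depolarization so channel activation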
TRPC6 inhibitor – inhibitors of mouse TRPC6 channel; AID 2553; Q61143; actives 1.1% (n = 310,000); B-score at 10 µM; HEK293-TRPC6, membrane potential dye, ACh-evoked depolarization; stronger effect = lower value;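 active = B-score under library mean minus 3 SD, initial fluorescence not abnormally high, positive integrated signal ratio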;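 note: B-score derived from integrated fluorescence ratio over the kinetic read; more negative B-score means stronger inhibition of depolarization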
TRPC4 spec 2 – mouse TRPC4 off-target activity of TRPC6 inhibitors, second screen; shares compounds with TRPC6 inhibitor; HEK293 TRPC4/MOR, membrane potential dye fluorescence; channel activated by saturating DAMGO dose; inhibition, % at 10 µM; actives 42% (n = 920);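 active = compounds whose fluorescence signal differed from control wells by over 3 SD, either direction, in both duplicate plates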
TRPC4 spec – selectivity of TRPC6 inhibitors: effect on mouse TRPC4 | shares compounds with TRPC6 inhibitor | HEK293 TRPC4/mu-opioid, membrane potential fluorescence | activity change, negative = inhibition, % at 10 µM | actives 61% (n = 920);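 active = rise or fall in signal beyond 3 SD of buffer-only wells in both replicate plates, either sign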;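 note: integrated kinetic ratio of fluorescence range over baseline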
HEK293 MPD ctr 2-1 – parental HEK293 nonspecific activity of TRPC6 inhibitors, second screen | signal change vs control, % at 10 µM | shares compounds with TRPC6 inhibitor | actives 31% (n = 920) | parental HEK293 membrane potential dye fluorescence; maximal acetylcholine challenge after compound addition;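 active = membrane potential signal moving either way by over 3 SD of the maximum-effect control, in both duplicate plates, meaning non-specific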
HEK293 MPD ctr-1 – checks TRPC6 inhibitor effects in parental HEK293 cells. shares compounds with TRPC6 inhibitor. membrane potential signal change, % at 10 µM. AID 2780. parental HEK293 membrane potential dye fluorescence. actives 60% (n = 920);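 active = membrane potential signal shifting up or down by more than 3 SD of buffer-only wells, on both duplicate plates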
HEK293 MPD ctr-2 – checks TRPC6 modulator effects in parental HEK293 cells; AID 488924; shares compounds with TRPC6 inhibitor; membrane potential dye fluorescence; actives 51% (n = 2,400); membrane potential signal change, % at 10 µM;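 active = membrane potential signal moves up or down beyond 5 SD from buffer-only wells, on both duplicate plates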
HEK293 MPD ctr 2-2 – parental HEK293 nonspecific activity of TRPC6 modulators, second screen. shares compounds with TRPC6 inhibitor. membrane potential dye fluorescence; after compound, maximal acetylcholine stimulation. inhibition, % at 10 µM. actives 14% (n = 2,400). AID 488926;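 active = membrane potential signal drops by more than 5 SD from the mean control signal, in both duplicate plates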
TRPC4 ctr mod – tests whether TRPC6 modulators also affect mouse TRPC4; percent change from control (negative = decrease, positive = increase), % at 10 µM; shares compounds with TRPC6 inhibitor; HEK293 TRPC4/mu-opioid, membrane potential fluorescence; actives 69% (n = 2,400);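 active = membrane potential signal moved up or down beyond 5 SD of buffer control wells, in both duplicate plates, actives on both sides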
TRPC4/MOR inh 2 – second check of whether TRPC6 modulators also affect mouse TRPC4; inhibition, % at 10 µM; HEK293 TRPC4/mu-opioid, membrane potential dye fluorescence; stimulated with maximal-effect DAMGO; AID 488928; shares compounds with TRPC6 inhibitor; actives 55% (n = 2,400);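 active = drop in membrane potential signal beyond 5 SD of the control wells in both duplicate plates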;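 note: TRPC4 counter screen for TRPC6 hits run under conditions tuned for TRPC6 not TRPC4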
TRPC6 inh conf – mouse TRPC6 inhibitor confirmation; shares compounds with TRPC6 inhibitor; HEK293-TRPC6, membrane potential dye, ACh-evoked depolarization; inhibition, % at 10 µM; actives 43% (n = 3,300);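 active = fluorescence ratio falls more than 5 SD below the full-stimulation control mean, in both duplicate runs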;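 note: integrated fluorescence ratio of peak minus minimum over baseline after agonist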
TRPC6 act conf – confirmation of mouse TRPC6 activators. shares compounds with TRPC6 inhibitor. HEK293-TRPC6 membrane potential dye fluorescence, FDSS. activation, % at 10 µM. actives 11% (n = 2,800);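 active = ratio signal rise beyond 5 SD above unstimulated control wells' mean, seen in both duplicate runs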
Large screens that a line does not name were inactive (follow-up assays come after a bar, where shown). Shown are actives, neighbours in structure and some others; about 2.3% of the full set was active somewhere.

CCSc1nc2ccccc2c(=O)n1CCc1ccc(OC)c(OC)c1	none
C[N+]1(CC#CC(O)(c2ccccc2)c2ccccc2)CCCC1	TRPC6 inhibitor -7.3 | TRPC4 spec 2 inactive | TRPC4 spec inactive | HEK293 MPD ctr 2-1 -27% | HEK293 MPD ctr-1 inactive | TRPC6 inh conf 91% | TRPC6 act conf inactive
CC1(C)CC(NS(=O)(=O)c2ccc(C(C)(C)C)cc2)CC(C)(C)N1	none
CCOC(=O)C1CCN(C(=O)Cn2nc(C)n3nc(-c4ccc(CC)cc4)cc3c2=O)CC1	none
CC(C)N(CC#CCC(O)(c1ccccc1)c1ccccc1)C(C)C	none
CCCCn1c(N)c(N(CCOC)C(=O)CSc2n[nH]c(-c3ccc(OC)cc3)n2)c(=O)[nH]c1=O	none
CC(=O)N1CCN(c2ccc(NCc3ccccc3)cc2)CC1	none
CCCn1c(C)cc(=O)c2cc(NC(=O)c3ccccn3)ccc21	TRPC6 inhibitor -11 | HEK293 MPD ctr-2 -345% | HEK293 MPD ctr 2-2 126% | TRPC4 ctr mod -58% | TRPC4/MOR inh 2 74% | TRPC6 inh conf 86% | TRPC6 act conf inactive
COC(=O)c1ccc(/C=N/OCC(=O)NC2CCCCCCC2)cc1	TRPC6 inhibitor -9.1 | TRPC4 spec 2 inactive | TRPC4 spec 3.9% | HEK293 MPD ctr 2-1 inactive | HEK293 MPD ctr-1 3.9% | TRPC6 inh conf inactive
Cc1cc(/C=C2\SC(=S)NC2=O)c(C)n1-c1cccc(O)c1	TRPC6 activator 14 | HEK293 MPD ctr-2 568% | HEK293 MPD ctr 2-2 inactive | TRPC4 ctr mod 85% | TRPC4/MOR inh 2 45% | TRPC6 inh conf inactive | TRPC6 act conf 174%
Cc1cccc(C)c1NC(=O)CN(C)C(=O)COc1cccc2c1OC(C)(C)C2	none
COc1ccc(C(C)=O)cc1CSc1nnc2c(Cl)cc(Cl)cn12	TRPC6 inhibitor -6.95 | HEK293 MPD ctr-2 -342.0% | HEK293 MPD ctr 2-2 65.0% | TRPC4 ctr mod -68.5% | TRPC4/MOR inh 2 71.5% | TRPC6 inh conf 64.5% | TRPC6 act conf inactive
COc1ccc(C(=O)N/C(=C\c2ccccc2)C(=O)NCc2cccnc2)cc1	none
COCCNC(=O)c1ccc(CS(=O)(=O)c2ccc(OC)cc2)o1	none
O=C(Nc1cc(C(F)(F)F)ccc1N1CCOCC1)c1ccccc1	none
Nc1c2c(nc3ccc(Br)cc13)N(Cc1ccccc1)CC2	none
CCC(CC)COC(=O)C(C#N)c1nc2ccccc2nc1N1CCN(CC)CC1 (stereo not given)	TRPC6 inhibitor -9.8 | TRPC4 spec 2 50% | TRPC4 spec inactive | HEK293 MPD ctr 2-1 inactive | HEK293 MPD ctr-1 inactive | TRPC6 inh conf 63% | TRPC6 act conf inactive
CNC(=O)Cn1c(C)cc(=O)c2cccc(C)c21	TRPC6 inhibitor -6.2 | HEK293 MPD ctr-2 -398% | HEK293 MPD ctr 2-2 inactive | TRPC4 ctr mod -54% | TRPC4/MOR inh 2 30% | TRPC6 inh conf inactive | TRPC6 act conf inactive
CCN(CC)CC(=O)Nc1cccc2c1C(=O)c1ccccc1C2=O	none
CC(C)[N+](C)(C)CC#CC(O)(c1ccccc1)c1ccccc1	TRPC6 inhibitor -9.2 | TRPC4 spec 2 inactive | TRPC4 spec inactive | HEK293 MPD ctr 2-1 25% | HEK293 MPD ctr-1 inactive | TRPC6 inh conf 85% | TRPC6 act conf inactive
COc1ccc(C(=O)NCCn2cc(SCC(=O)NCC3CCCO3)c3ccccc32)cc1OC (stereo not given)	none
CC(=O)N1CCCN(C(=O)c2ccc3nc(Cc4cccc(Cl)c4)oc3c2)CC1	none
C[N+](C)(C)C/C=C1/COCO1	TRPC6 inhibitor -6.65 | TRPC4 spec 2 inactive | TRPC4 spec 0.5% | HEK293 MPD ctr 2-1 inactive | HEK293 MPD ctr-1 0.3% | TRPC6 inh conf inactive
OC(COC(c1ccc(F)cc1)c1ccc(F)cc1)CN1CCCC(C(F)(F)F)C1 (stereo not given)	none
Cc1ccc(N)c2c1OCCC2=O	none
NS(=O)(=O)c1ccc(CCNCc2ccccc2OCc2ccc(Cl)cc2)cc1	TRPC4 block -5, TRPC6 inhibitor -6.82 | TRPC4 spec 2 30.5% | TRPC4 spec inactive | HEK293 MPD ctr 2-1 inactive | HEK293 MPD ctr-1 2.1% | TRPC6 inh conf 61.5% | TRPC6 act conf inactive
C/C(=N\NC(=O)CSc1nc(C)cc(C)n1)c1ccc2c(c1)OCCO2	none
CCc1occc(=O)c1Oc1cc(NN2CCCCC2)c([N+](=O)[O-])cc1[N+](=O)[O-]	TRPC6 inhibitor -7.43 | TRPC4 spec 2 inactive | TRPC4 spec inactive | HEK293 MPD ctr 2-1 inactive | HEK293 MPD ctr-1 inactive | TRPC6 inh conf inactive | TRPC6 act conf inactive
Cc1ccc(-n2ncc(C(=O)N3CCN(C(=O)c4ccco4)CC3)c2C2CCN(C(=O)OC(C)(C)C)CC2)cc1C	TRPC6 inhibitor -5.62 | HEK293 MPD ctr-2 inactive | HEK293 MPD ctr 2-2 inactive | TRPC4 ctr mod inactive | TRPC4/MOR inh 2 inactive | TRPC6 inh conf inactive
CCNC(=O)c1cc2c(=O)n3cccc(C)c3nc2n(CCc2ccccc2)c1=N	TRPC6 inhibitor -7.38 | HEK293 MPD ctr-2 -141.0% | HEK293 MPD ctr 2-2 73.5% | TRPC4 ctr mod -27.5% | TRPC4/MOR inh 2 47.5% | TRPC6 inh conf 63.0% | TRPC6 act conf inactive
